Assay results: PMC9632315 (The Oncologist, 2022)
Where “and” joins values, the source holds several entries; their conditions need not be identical. Equal entries are not always repeated.

Columns and labels:
[1] = stated without reference; cited from earlier work
[2] = system: plasma kynurenine production; settings: cited from earlier work
IDO1 = settings: patients with advanced solid tumors; cited from earlier work
[3] = Epacadostat plasma pharmacokinetics, noncompartmental analysis; assay type: in vivo, human; settings: steady state cycle 1/day 8; for AUC / half-life / Tmax: human, plasma, oral; for AUC: AUC0-τ; for half-life: t ½; for Tmax: t max, median (range)
How it was run: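 Test compound 100 mg oral bid (B, C); pembrolizumab 200 mg IV q3w. A: oxaliplatin 85, leucovorin 400, 5-FU 400 mg/m2 bolus then 1200 mg/m2 per day over 46 h; days 1, 15, 28-day cycles. B: nab-paclitaxel 125, gemcitabine 1000 mg/m2; days 1, 8, 15, 28-day cycles. C: paclitaxel 200 mg/m2, carboplatin AUC 6; day 1, 21-day cycles.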

advanced melanoma = settings: patients with advanced melanoma; median follow-up of 12.4 months; cited from earlier work
[4] = group A, mFOLFOX6, individual value (n ≤ 2)
[5] = group C, paclitaxel and carboplatin, individual values (n ≤ 2)
[6] = group D, pemetrexed and platinum agent, individual value (n ≤ 2)
[7] = group G, 5-FU and platinum agent, individual values (n ≤ 2)
[8] = 100 mg twice daily, group B, nab-paclitaxel and gemcitabine, individual value (n ≤ 2)

NS(=O)(=O)NCCNc1nonc1C(=NO)Nc1ccc(F)c(Br)c1 [Epacadostat]
clearance mechanism [1]: cleared predominantly by hepatic glucuronidation | maximally tolerated dose [2]: 600 mg BID | epacadostat dose required for suppression of plasma kynurenine production ([2]; in combination with pembrolizumab, retrospective analysis): 600 mg BID | metabolism of tryptophan to kynurenine, whole blood assays (IDO1): effectively inhibits | percentage decrease in kynurenine levels from baseline to day 15 (IDO1): dose dependent | CLss/F [3, 4]: 81.7 L/h | CLss/F ([3]; group B, nab-paclitaxel and gemcitabine, individual value (n ≤ 2)): 82.6 L/h | AUC0-τ [3, 5]: 2.44 µM·h | CLss/F [3, 5]: 70.4 L/h and 93.5 L/h | t ½ [3, 5]: 2.62 h and 1.07 h | AUC0-τ [3, 6]: 1.81 µM·h | CLss/F [3, 6]: 126 L/h | AUC0-τ [3, 7]: 2.81 µM·h | CLss/F [3, 7]: 76.8 L/h and 81.3 L/h | t ½ [3, 7]: 1.30 h | AUC [3, 8]: 2.76 µM·h | AUC ([3]; 100 mg twice daily, group C, paclitaxel and carboplatin, individual values (n ≤ 2)): 3.24 µM·h | half-life [3, 8]: 1.42 h | AUC [3, 4]: 2.79 µM·h | AUC [3, 7]: 2.97 µM·h | Tmax ([3]; group A, mFOLFOX6, N=6): 2.9 h | Tmax ([3]; group F, gemcitabine and platinum agent, N=7): 2.1 h | Tmax ([3]; group G, 5-FU and platinum agent, N=8): 3.1 h | half-life [3, 4]: 1.78 h | half-life [3, 6]: 1.3 h | half-life [3, 7]: 1.35 h

Nc1nc2[nH]cc(CCc3ccc(C(=O)N[C@@H](CCC(=O)O)C(=O)O)cc3)c2c(=O)[nH]1 [pemetrexed, Pemetrexed, reference compound]
clearance mechanism [1]: cleared by renal excretion

placebo plus pembrolizumab: ECHO-301/KEYNOTE-252 control arm: placebo plus the PD-1 inhibitor pembrolizumab
OS (median) (advanced melanoma): not reached
